Source: ChEMBL document CHEMBL4138168, “Design and synthesis of novel thiobarbituric acid derivatives targeting both wild-type and BRAF-mutated melanoma cells” (Eur J Med Chem, 2018)
Active and inactive are the calls of the source. No cut-off for these calls is given here.

Legend:
UACC-903 [1] = assay: Induction of apoptosis in human UACC-903 cells harboring BRAF mutant assessed as viable cells at 5 uM after 24 hrs by Annexin V/7-AAD staining-based assay (reference value: 95.64%); type: functional; details: UACC-903, 24 h, read-out: Activity
UACC-903 [2] = assay: Induction of apoptosis in human UACC-903 cells harboring BRAF mutant assessed as live cells level at 5 uM after 24 hrs by AAD dye containing caspase 3/7 activity assay (reference value: 90.06%); type: functional
[3] = Cytotoxicity against human MCF10A cells assessed as cell viability at 25 uM after 48 hrs by MTT assay relative to control; type: cell-based, MCF-10A; details: read-out: Activity
Summary of the method: (§1)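 MTT viability at a single 25 μM dose, 48 h, 3,000 cells/well. MCF10A normal breast epithelial cells were kept in MEGM mammary epithelial medium; the cancer lines were in DMEM with 10% FBS, 37 °C. OD at 570 nm with 630 nm background, expressed relative to control.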

UACC-903 [4] = assay: Induction of apoptosis in human UACC-903 cells harboring BRAF mutant assessed as viable cells at 25 uM after 24 hrs by Annexin V/7-AAD staining-based assay (reference value: 95.64%); type: functional; details: UACC-903, 24 h, read-out: Activity
UACC-903 [5] = assay: Induction of apoptosis in human UACC-903 cells harboring BRAF mutant assessed as late apoptotic cells at 5 uM after 24 hrs by Annexin V/7-AAD staining-based assay (reference value: 1.56%); type: functional
UACC-903 [6] = assay: Antiproliferative activity against human UACC-903 cells harboring BRAF mutant after 48 hrs by MTT assay; type: functional, cell-based; details: UACC-903, 48 h
Summary of the method: (§2)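 3,000 cells per well, grown at 37 °C (DMEM with 10% FBS and penicillin/streptomycin; HCT116 in McCoy's 5A). Cells exposed in triplicate to 0.5–25 μM compound for 48 h. MTT (5 mg/mL PBS stock) added for 3 h, formazan dissolved in DMSO, OD read at 570 nm minus 630 nm background. IC50 from non-linear regression of two independent experiments.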

HCT-116 = assay: Antiproliferative activity against human HCT116 cells after 48 hrs by MTT assay; type: functional, cell-based; details: HCT-116, 48 h; summary of the method: as §2
MCF7 [7] = assay: Antiproliferative activity against human MCF7 cells expressing ER/PR/HER2 after 48 hrs by MTT assay; type: functional, cell-based; details: MCF7, 48 h; summary of the method: as §2
UACC-903 [8] = assay: Induction of apoptosis in human UACC-903 cells harboring BRAF mutant assessed as live cells level at 25 uM after 24 hrs by AAD dye containing caspase 3/7 activity assay (reference value: 90.06%); type: functional
[9] = Antiproliferative activity against human 1205 Lu cells after 48 hrs by MTT assay; type: functional, cell-based; summary of the method: as §2
MCF7 [10] = assay: Cytotoxicity against human MCF7 cells assessed as cell viability at 25 uM after 48 hrs by MTT assay relative to control; type: functional; details: MCF7, 48 h, read-out: Activity; summary of the method: as §1
[11] = Antiproliferative activity against human A375M cells after 48 hrs by MTT assay; type: functional, cell-based; summary of the method: as §2
[12] = Selectivity ratio of cytotoxicity against human MCF10A cells to IC50 for human UACC-903 cells harboring BRAF mutant; type: toxicity, cell-based; details: MCF10A cells versus UACC-903 cells harboring BRAF mutant
UACC-903 [13] = assay: Induction of apoptosis in human UACC-903 cells harboring BRAF mutant assessed as increase in dead cells at 50 uM after 24 hrs by Calcein-AM/ethidium bromide staining-based fluorescence assay (reference value: 3%); type: functional
UACC-903 [14] = assay: Induction of apoptosis in human UACC-903 cells harboring BRAF mutant assessed as early apoptotic cells at 25 uM after 24 hrs by Annexin V/7-AAD staining-based assay (reference value: 2.68%); type: functional
UACC-903 [15] = assay: Induction of apoptosis in human UACC-903 cells harboring BRAF mutant assessed as […] in cleaved PARP level at 5 to 25 uM after 24 hrs by Western blot analysis; type: functional, cell-based
Summary of the method: (§3)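 2 × 10^6 cells treated with the indicated concentrations for 24 h. Whole-cell lysates run on SDS-PAGE, transferred to PVDF, probed with antibodies against apoptosis/survival proteins, and detected by enhanced chemiluminescence.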

PANC-1 = assay: Antiproliferative activity against human PANC1 cells after 48 hrs by MTT assay; type: functional, cell-based; details: PANC-1, 48 h; summary of the method: as §2
UACC-903 [16] = assay: Induction of apoptosis in human UACC-903 cells harboring BRAF mutant assessed as apoptotic cells level at 5 uM after 24 hrs by AAD dye containing caspase 3/7 activity assay (reference value: 6.88%); type: functional
CHL-1 [17] = assay: Induction of apoptosis in human CHL-1 cells harboring wild type BRAF assessed as increase in phosphorylated Bcl-2 level at 5 to 25 uM after 24 hrs by Western blot analysis; type: functional, cell-based; summary of the method: as §3
UACC-903 [18] = assay: Induction of apoptosis in human UACC-903 cells harboring BRAF mutant assessed as decrease in survivin level at 5 to 25 uM after 24 hrs by Western blot analysis; type: functional, cell-based; summary of the method: as §3
CHL-1 [19] = assay: Induction of apoptosis in human CHL-1 cells harboring wild type BRAF assessed as decrease in Bcl-xL level at 5 to 25 uM after 24 hrs by Western blot analysis; type: functional, cell-based; summary of the method: as §3
UACC-903 [20] = assay: Induction of apoptosis in human UACC-903 cells harboring BRAF mutant assessed as necrotic cells at 5 uM after 24 hrs by Annexin V/7-AAD staining-based assay (reference value: 0.12%); type: functional
UACC-903 [21] = assay: Induction of apoptosis in human UACC-903 cells harboring BRAF mutant assessed as early apoptotic cells at 5 uM after 24 hrs by Annexin V/7-AAD staining-based assay (reference value: 2.68%); type: functional
CHL-1 [22] = assay: Induction of apoptosis in human CHL-1 cells harboring wild type BRAF assessed as increase in dead cells at 50 uM after 24 hrs by Calcein-AM/ethidium bromide staining-based fluorescence assay (reference value: 2%); type: functional
[23] = Selectivity ratio of cytotoxicity against human MCF10A cells to cytotoxicity against human MCF7 cells; type: toxicity, cell-based; details: MCF10A cells versus MCF7 cells
UACC-903 [24] = assay: Induction of apoptosis in human UACC-903 cells harboring BRAF mutant assessed as decrease in Bcl-xL level at 5 to 25 uM after 24 hrs by Western blot analysis; type: functional, cell-based; summary of the method: as §3
UACC-903 [25] = assay: Induction of apoptosis in human UACC-903 cells harboring BRAF mutant assessed as increase in dead cells at 25 uM after 24 hrs by Calcein-AM/ethidium bromide staining-based fluorescence assay (reference value: 3%); type: functional
UACC-903 [26] = assay: Induction of apoptosis in human UACC-903 cells harboring BRAF mutant assessed as increase in phosphorylated Bcl-2 level at 5 to 25 uM after 24 hrs by Western blot analysis; type: functional, cell-based; summary of the method: as §3
CHL-1 [27] = assay: Induction of apoptosis in human CHL-1 cells harboring wild type BRAF assessed as […] in cleaved PARP level at 5 to 25 uM after 24 hrs by Western blot analysis; type: functional, cell-based; summary of the method: as §3
[28] = Selectivity ratio of cytotoxicity against human MCF10A cells to cytotoxicity against human MDA-MB-231 cells; type: toxicity, cell-based; details: MCF10A cells versus MDA-MB-231 cells
WM 266-4 = assay: Antiproliferative activity against human WM266.4 cells after 48 hrs by MTT assay; type: functional, cell-based; details: WM 266-4, 48 h; summary of the method: as §2

| SMILES | viability at 5 µM (UACC-903 [1]) [%] | Activity (UACC-903 [2]) [%] | viability at 48 h, 25 µM [3] [%] | viability at 25 µM (UACC-903 [4]) [%] | Activity (UACC-903 [5]) [%] | IC50 (UACC-903 [6]) [µM] | IC50 (HCT-116) [µM] | IC50 (MCF7 [7]) [µM] | Activity (UACC-903 [8]) [%] | IC50 [9] [µM] | viability at 25 µM (MCF7 [10]) [%] | IC50 [11] [µM] | selectivity ratio [12] | Activity (UACC-903 [13]) [%] | Activity (UACC-903 [14]) [%] | Activity (UACC-903 [15]) | IC50 (PANC-1) [µM] | Activity (UACC-903 [16]) [%] | Activity (CHL-1 [17]) | Activity (UACC-903 [18]) | other results |
| --- | --- | --- | --- | --- | --- | --- | --- | --- | --- | --- | --- | --- | --- | --- | --- | --- | --- | --- | --- | --- | --- |
| O=C1NC(=S)N(c2ccccc2)C(=O)/C1=C/C=C/c1cccs1 | 92.6 | 87.26 | 60 | 29.4 | 3.18 | 7.6 | 2.4 | 16.5 | 25.7 | 13.5 | 20 to 30 | 14.8 | 3 | 45 | 21.04 | Active | 8.3 | 9.68 | Active | Active | Activity (CHL-1 [19]): Active; Activity (UACC-903 [20]): 0.54%; Activity (UACC-903 [21]): 3.7%; Activity (CHL-1 [22]): 40%; selectivity ratio [23]: 2; Activity (UACC-903 [24]): Active; Activity (UACC-903 [25]): 15 - 25%; Activity (UACC-903 [26]): Active; Activity (CHL-1 [27]): Active; selectivity ratio [28]: 2; IC50 (WM 266-4): 9.2 µM |
| O=C1NC(=S)NC(=O)C1=C/C=C/c1cccs1 | 91.3 | 90.28 | 60 | 25.8 | 3.14 | 8.1 | 7.7 | 16.2 | 17.4 | 12.4 | 20 to 30 | 10.6 | 3 | 85 | 30.28 | Active | 19.1 | 5.46 | Active | Active | Activity (CHL-1 [19]): Active; Activity (UACC-903 [20]): 0.4%; Activity (UACC-903 [21]): 5.12%; Activity (CHL-1 [22]): 98%; selectivity ratio [23]: 2; Activity (UACC-903 [24]): Active; Activity (UACC-903 [25]): 70%; Activity (UACC-903 [26]): Active; Activity (CHL-1 [27]): Active; selectivity ratio [28]: 2; IC50 (WM 266-4): 7.9 µM |
